MrgX1 agonist: activates human MrgX1 receptor signaling; Q96LB2; MrgX1-HEK293 cells, Fluo-4 calcium fluorescence, agonist mode; active compounds read high; B-score at 10 µM; hit rate 0.44% among 310,000; AID 588627;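 active = calcium response B-score plate-corrected fluorescence ratio at least 3 library SD, with starting fluorescence B-score inside 5 SD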
Target sequence (Q96LB2 whole entry, looked up): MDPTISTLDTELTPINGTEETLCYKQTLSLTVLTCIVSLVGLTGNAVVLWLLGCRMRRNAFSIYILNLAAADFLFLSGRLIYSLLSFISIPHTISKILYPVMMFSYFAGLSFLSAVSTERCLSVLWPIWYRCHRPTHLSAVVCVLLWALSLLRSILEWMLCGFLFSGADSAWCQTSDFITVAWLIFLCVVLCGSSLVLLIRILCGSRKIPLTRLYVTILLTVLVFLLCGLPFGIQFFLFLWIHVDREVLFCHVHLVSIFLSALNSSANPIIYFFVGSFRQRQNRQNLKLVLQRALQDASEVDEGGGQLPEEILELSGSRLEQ
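Material: HEK293 cells stably expressing human MrgX1 receptor | Quantity: 15,000 cells per well | Times: Cells plated overnight, dye loaded 0.5 h 37 °C, 0.5 h room temperature | Measured by: Kinetic Fluo-4 NW fluorescence of intracellular calcium | Control set: Positive and negative controls per plate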
MrgX1 antagonist: human MrgX1 receptor antagonism, primary screen | Q96LB2 | MRGX1-HEK293 calcium flux, Fluo-4, BAM8-22 antagonism; active compounds read low | B-score at 10 µM | hit rate 1.3% among 310,000;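 active = calcium-response B-score plate-corrected more than 3 library SD below zero, starting fluorescence within 5 deviations, no agonist response on first addition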;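 note: peak minus trough fluorescence over baseline after final BAM8-22 challenge near maximal dose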
RGS4 inh: inhibitors of human RGS4. P49798. HEK293 M3R/RGS4 inducible, Fluo-4 calcium flux; active compounds read high; triggered by carbachol at its EC20. hit rate 0.45% among 310,000. B-score at 10 µM;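 active = B-score, a plate-corrected calcium signal, over three deviations above library mean, with baseline fluorescence within five deviations of library mean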;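 note: RGS4 expression induced by doxycycline in cells with stable M3 receptor; B-score is computed from the integrated fluorescence ratio over baseline after carbachol; higher B-score means a larger calcium signal and so more RGS4 inhibition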
Target sequence (P49798 whole entry, looked up): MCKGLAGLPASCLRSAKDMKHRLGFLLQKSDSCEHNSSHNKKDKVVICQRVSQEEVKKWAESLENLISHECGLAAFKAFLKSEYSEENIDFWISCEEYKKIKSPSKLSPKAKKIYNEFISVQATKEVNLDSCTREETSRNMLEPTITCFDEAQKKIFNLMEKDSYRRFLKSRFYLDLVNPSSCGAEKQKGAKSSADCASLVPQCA
RGS4 pot: potentiators or activators of RGS4; HEK293 M3R/inducible RGS4, carbachol calcium flux Fluo4; active compounds read low; B-score at 10 µM; hit rate 0.92% among 310,000;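 active = B-score of the integrated calcium signal more than 4 SD below the library mean, with starting fluorescence not abnormally high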;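 note: negative B-score means reduced calcium response which marks RGS4 activation or potentiation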
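Reagent: ECmax carbachol challenge; Test system: M3R-expressing HEK293 line, RGS4 induced by doxycycline; Schedule: overnight RGS4 induction, 30 min dye load 37 °C, 20 min compound RT; Detection: calcium dye Fluo4 fluorescence; Read-out: Agonist-evoked peak-minus-minimum fluorescence over baseline, integrated ratio, B score.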
MrgX1 allo act: allosterically activates human MrgX1 receptor signaling. hit rate 0.63% among 310,000. Q96LB2. AID 588675. MrgX1-HEK293, Fluo-4 calcium flux, FDSS; active compounds read high. B-score at 10 µM;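 active = plate-corrected calcium response at least 3 library SD above typical, normal starting fluorescence, not activating the receptor alone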;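 note: compound read alongside a low EC10 to EC30 dose of BAM8-22 agonist; peak minus trough fluorescence over baseline measured at the second addition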
RGS4 block valid: validation of RGS4 inhibitors. shares compounds with RGS4 inh. HEK293 M3R/RGS4, carbachol calcium Fluo-4 fluorescence; carbachol added at its EC20; 0 = buffer wells, 100 = carbachol control. calcium response, % at 10 µM. hit rate 65% among 1,700;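 active = duplicate-averaged calcium response above the buffer-only control mean plus 5 SD of those controls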;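 note: integrated fluorescence ratio F max minus min over baseline F0; higher response in RGS4-induced cells means RGS4 inhibition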
M3R Ca ctr: counter-screen for RGS4 inhibitors: effect in non-induced cells. shares compounds with RGS4 inh. HEK293 M3R non-induced, carbachol calcium Fluo-4; submaximal (EC20) carbachol stimulus; buffer wells 0%, carbachol control wells 100%. activity (percent), % at 10 µM. hit rate 20% among 1,900. AID 493000; call rule not given here;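 note: RGS4 induction absent so cells express M3R without RGS4; higher means more calcium signal and flags a non-specific hit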
M3R basal Ca ctr: second counter-screen for RGS4 inhibitors: non-induced cells without carbachol | hit rate 22% among 1,900 | shares compounds with RGS4 inh | HEK293 M3R/RGS4 non-induced, Fluo-4 calcium, no carbachol; normalised: buffer wells 0%, carbachol wells 100% | calcium response (agonist-mode artifact), % at 10 µM;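 active = duplicate-averaged calcium rise in uninduced cells above buffer wells' mean plus 5 SD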
MrgX1 ag confirm: confirmation of human MrgX1 receptor agonists; activation, % at 10 µM; MrgX1-HEK293, Fluo-4 calcium fluorescence, FDSS; hit rate 78% among 600; AID 602412; shares compounds with MrgX1 agonist;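 active = calcium signal rise, corrected for plate position, at least 3 library SD high, with starting brightness within 5 such deviations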
MrgX1 PAM conf: reconfirmed allosteric activator of human MrgX1 receptor. AID 602413. MrgX1-HEK293, Fluo-4 calcium fluorescence, FDSS. hit rate 13% among 1,200. activation (ratio percentage), % at 10 µM. shares compounds with MrgX1 allo act;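 active = ratio at least 3 SD above the weak peptide control, stable starting fluorescence, no direct agonism earlier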;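 note: compound followed by low BAM8-22 agonist challenge near EC20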
MrgX1 ant reconf: reconfirmed antagonist of human MrgX1 receptor signaling; shares compounds with MrgX1 antagonist; MrgX1-HEK293, BAM8-22 calcium flux, Fluo-4; active compounds read low; remaining BAM8-22 calcium response % of control (active compounds read low), % at 10 µM; hit rate 19% among 2,300; AID 602420;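 active = remaining agonist calcium response no higher than 100% minus 3 SD of agonist-only control wells, with starting fluorescence near control levels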;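 note: agonist BAM8-22 given at a near maximal EC90 to ECmax level; peak minus minimum fluorescence divided by baseline after agonist addition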
HEK293 Ca flux: MrgX1 antagonist counter-screen hit in parental HEK293 cells. shares compounds with MrgX1 antagonist. Fluo-4 calcium fluorescence, FDSS. fluorescence ratio F(max-min)/F0 at 10 µM. hit rate 2% among 4,000;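 active = duplicate-averaged calcium fluorescence ratio at least three times the standard deviation of buffer wells, a nonspecific response in parental cells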
HEK293 Ca counter: activity in parental HEK293 cells without MrgX1; fluorescence ratio F(max-min)/F0 at 10 µM; parental HEK293 calcium flux, Fluo-4 fluorescence ratio; active compounds read high; hit rate 0.4% among 4,000; shares compounds with MrgX1 antagonist;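 active = calcium fluorescence ratio, averaged over duplicates, at least 3 SD of the buffer-well ratio, meaning a nonspecific response in receptor-free cells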;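 note: untransfected parental HEK293 lacking MrgX1 used as counterscreen for MrgX1 allosteric activators; fluorescence change taken during the second addition on a kinetic imager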
HEK293 Ca cntr2: MrgX1 activator counter-screen hit in parental HEK293 cells; fluorescence ratio F(max-min)/F0 at 10 µM; hit rate 8.7% among 4,000; AID 624115; shares compounds with MrgX1 antagonist; Fluo-4 calcium fluorescence (FDSS); active compounds read high;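 active = calcium fluorescence ratio at least three times the spread of buffer wells, meaning a non-specific response in parental cells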
Hits are given with their value; - = inactive; . = no result shown; ! = a repeat was not active. Hits are enriched below; roughly 3.5% of the tested compounds scored in any of these assays.

SMILES	MrgX1 agonist	MrgX1 antagonist	RGS4 inh	RGS4 pot	MrgX1 allo act	MrgX1 PAM conf	HEK293 Ca flux	HEK293 Ca counter	HEK293 Ca cntr2	others
C[CH2][Hg][S]c1ccccc1C(=O)O	-	-	.	.	6.51	-	-	-	-
COc1nc2ccccc2c(=O)n1-c1ccc(C)cc1	-	-	-	-	17.8	-	-	-	-
CCCNC(=O)N1[C@H]2CC[C@@H]1C(C(=O)OC)=C(c1ccc(S(C)(=O)=O)cc1)C2	-	-	-	-	-	.	.	.	.
O=C(Cn1ncc2c3ccccc3n(Cc3ccc(F)cc3)c2c1=O)N1CCC2(CC1)OCCO2	-	-	-	-	-	.	.	.	.
C[C@H]1OC[C@@H](C[N+](C)(C)C)O1	112	-	-	-	-	.	-	-	107	MrgX1 ag confirm=549.9%
CCN1C(=O)CC(c2cccnc2)=Nc2ccccc21	-	-	-	-	6.44	-	-	-	-
O=C(CCCN1CCC2(CC1)C(=O)NCN2c1ccccc1)c1ccc(F)cc1	76.4	-	-	-	-	.	-	-	99.1	MrgX1 ag confirm=542.2%
CCC(C)N1C(=O)NC(=O)C2(Cc3c(ccc4ccccc34)N(C)C2)C1=O (stereo not drawn)	33.5	-	-	-	-	.	-	-	-	MrgX1 ag confirm=-
O=C1COc2ccc(C(=O)COC(=O)Cc3ccccc3)cc2N1	-	-	-	-	-	.	.	.	.
CCCCOc1nc2ccccc2c(=O)n1-c1ccccc1	-	-	-	-	9.22	-	-	-	47.6
C#CCOC(=O)C1=CCCN(C)C1	89.9	-	.	.	-	.	-	-	54.2	MrgX1 ag confirm=281.1%
O=[N+]([O-])c1ccc(N2CCCC2)c2ncccc12	-	-	-	-	-	.	.	.	.
CC1(C)CN=C(NCc2ccccc2)S1	-	-	-	-	6.44	-	-	-	-
CCOC(=O)C1=C(N)Oc2cc(C)oc(=O)c2C12C(=O)N1c3c(cccc32)C(C)=CC1(C)C (stereo not drawn)	-	-	-	-	9.25	-	-	-	86.8
CCCc1nc2ccc(Br)cc2c(=O)n1-c1ccc([N+](=O)[O-])c(C(F)(F)F)c1	-	-	-	-	-	.	.	.	.
CC1OC(C[N+](C)(C)C)CC1O (stereo not drawn)	79.7	-	.	.	-	.	-	-	104	MrgX1 ag confirm=501.5%
C=CCN1CCc2cccc3c2[C@H]1Cc1ccc(O)c(O)c1-3	-	-	-	-	8.14	-	-	-	-
CCN(CC)CC(=O)Nc1ccc(Cl)cc1C(=O)c1ccccc1	-	-	-	-	-	.	.	.	.
Cc1cc(C)n(-c2ccc(NN=C(C#N)C#N)cc2)n1	87.8	-	-	-	-	.	-	-	56.4	MrgX1 ag confirm=214.5%
O=C1NC(=O)C(=Cc2ccc(-c3ccc(S(=O)(=O)N4CCOCC4)cc3)o2)C(=O)N1	-	-	-	-	-	.	.	.	.
O=C1CC(c2cccnc2)=NN1c1ccc(Cl)cc1Cl	-	-	-	-	-	.	.	.	.
Cc1ccc(-n2c(C)nc3ccccc3c2=O)cc1C	-	-	-	-	7.66	13.0%	-	-	-
Cc1ccc(N2C(=O)NC(=O)/C(=C\C=C\c3ccco3)C2=O)cc1C	-	-	22	-	-	.	.	.	.	RGS4 block valid=28%;M3R Ca ctr=32%;M3R basal Ca ctr=40%
CC(=O)OCC[N+](C)(C)C	134	-	-	-7.55!	-	.	-	-	108	MrgX1 ag confirm=557.5%
CN(C)C1(CNC(=O)Nc2ccc(Cl)c(Cl)c2)CCCCC1	29.7	-	-	-	-	.	-	-	-	MrgX1 ag confirm=-
SMILES	MrgX1 agonist	MrgX1 antagonist	RGS4 inh	RGS4 pot	MrgX1 allo act	MrgX1 PAM conf	HEK293 Ca flux	HEK293 Ca counter	HEK293 Ca cntr2	others
CNCCc1ccc(O)c(O)c1	42.9	-	-	-	-	.	-	-	-	MrgX1 ag confirm=116.0%
O=C(Cc1ccc(Cl)c(Cl)c1)NCC1(N2CCOCC2)CCCCC1	-	-	-	-	-	.	.	.	.
CCOC(=O)C1=C(NC(=S)NC(=O)c2ccccc2)c2ccccc2CC12CCCC2	.	.	-	-	.	.	.	.	.
CNCC(C)c1ccccc1 (stereo not drawn)	-	-	-	-	-	.	.	.	.
CCCc1nc2ccccc2c(=O)n1-c1ccc(OC)cc1	-	-	-	-	-	.	.	.	.
COc1ccc(OC)c(N2C(=O)/C(=C/c3ccco3)C(=O)NC2=S)c1	-	-	-	-	-	.	.	.	.
Cc1c(Cl)cccc1N1C(=O)NC(=O)/C(=C\c2cc(C)n(-c3cccc(C(=O)O)c3C)c2C)C1=O	-	-	-	-	-	.	.	.	.
COc1ccc(C(=O)c2nc3ccccc3n2C(C)C)cc1OC	-	-	-	-	-	.	.	.	.
FC(F)(F)c1ccc(CNCCc2ccc3c(c2)OCO3)cc1	-	-	-	-	-	.	.	.	.
O=C(c1ccc(F)cc1)C(Cc1ccccc1)N1CCCCC1 (stereo not drawn)	-	-	-	-	-	.	.	.	.
CC(CN(C)C1CCN(C)CC1)c1ccccc1 (stereo not drawn)	-	-	-	-	-	.	.	.	.
COc1ccc(C(=O)c2nc3ccccc3n2C(C)C)cc1	-	-	-	-	6.47	-	-	-	-
CCCCCn1c(=O)c(C(=O)NCCc2ccccc2)c(O)c2ccccc21	-	-8.18	-	-	7.62	-	-	-	-	MrgX1 ant reconf=-
O=C1NC(=O)N(c2ccc3c(c2)OCO3)C(=O)/C1=C/c1ccsc1	-	-	-	-	-	.	.	.	.
COc1nc2ccccc2c(=O)n1-c1ccc(Cl)cc1	-	-	-	-	11.8	-	-	-	-
CN(C)C1(CNC(=O)c2cc(S(=O)(=O)N3CCOCC3)c(Cl)cc2Cl)CCCCC1	-	-	-	-	-	.	.	.	.
